Results: paper PMC12118959 (Toxicological Sciences, 2025)
Structures can show the parent of a compound that is named as a salt.

Experiments:
NaV1.5 = conditions: read-out: NaV1.5 IC50; ref Wang et al. 2010; cited from earlier work
3D ECTs [1] = test: Contractility; assay type: cell-based, human; conditions: for MEC (minimum effective concentration), active force: serum-free, paced at 1 Hz, 15 min per concentration
Summary of the method: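 Tissues were built from iCell cardiomyocytes plus human ventricular cardiac fibroblasts in hydrogel on Biowire II wires. After 30 min chamber equilibration, a 30-s baseline video was recorded, then a second one 10 min after a medium-pipetting step. Test compound in DMSO was added cumulatively at 3 or 4 rising concentrations (final DMSO 0.001–0.1%), 15 min each, with a 30-s video per concentration. n=6–9 tissues, one compound per tissue.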

2D hiPSC-CMs [2] = test: Motion-field imaging contractility; assay type: cell-based, human; conditions: for MEC (minimum effective concentration), maximum contraction speed: serum-containing medium, concentration for 1.08-fold increase or 0.92-fold decrease
Summary of the method: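 Thawed iCell hiPSC-CMs were re-plated on day 7 onto a ~3 mm fibronectin spot and cultured 5–9 days at 37°C, 5% CO2, with serum-containing medium overnight before recording. Phase-contrast video at 4x, 150 frames/s, analysed by block-matching. After sham baseline, cumulative additions from 1,000-fold DMSO stocks (final DMSO 0.1–0.4% v/v), 15 min each, 10-s videos; 4–5 wells. MEC by four-parameter log fit, 1.08/0.92-fold cutoffs.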

CaV1.2 = conditions: read-out: CaV1.2 IC50; ref Ando et al. 2017; cited from earlier work
hERG = conditions: read-out: hERG IC50; ref Sube and Ertel 2017; cited from earlier work
2D hiPSC-CMs [3] = conditions: ref Okai et al. 2020; cited from earlier work
aligned hiPSC-CMs = conditions: ref Satsuka et al. 2024; cited from earlier work
3D ECTs [4] = conditions: read-out: EC50, positive inotropic effect; same 3D ECT model; ref Feric et al. 2019; cited from earlier work

Row | Compound | MEC (minimum effective concentration), active force (3D ECTs [1]) [µM] | MEC (minimum effective concentration), maximum contraction speed (2D hiPSC-CMs [2]) [µM] | Concentration up to which no effect on active force was observed (3D ECTs [1]) [µM] | further results
1 | CC(C)NCC(O)COc1cccc2ccccc12 (racemic) [Propranolol, (±)-propranolol hydrochloride] | 3.0 |  |  | IC50 (NaV1.5): 3000 nM; MEC (minimum effective concentration), active force (3D ECTs [1]; listed as propranolol): ~3 µM
2 | Nc1cc(-c2ccncc2)c[nH]c1=O [Amrinone, amrinone] |  | >100 |  | 
3 | CC(=O)Oc1ccccc1C(=O)O [Aspirin, acetylsalicylic acid] | >300 | >300 | 300 | 
4 | C[C@H](CS)C(=O)N1CCC[C@H]1C(=O)O [Captopril, captopril] | >100 | >100 | 100 | 
5 | CN/C(=N/CCSCc1nc[nH]c1C)NC#N [Cimetidine, cimetidine] | >100 | >100 | 100 | 
6 | COc1ccc(Cl)cc1C(=O)NCCc1ccc(S(=O)(=O)NC(=O)NC2CCCCC2)cc1 [Glibenclamide, glyburide] | >100 | >100 |  | 
7 | O=C(CCCN1CCC(O)(c2ccc(Cl)cc2)CC1)c1ccc(F)cc1 [Haloperidol, haloperidol] | 0.30 | >0.10 |  | Concentration at which irregular beating was induced (2D hiPSC-CMs [2]): above 0.10 µM; IC50 (CaV1.2): 1300 nM
8 | CC(C)NCC(O)c1ccc(O)c(O)c1 (stereo not shown) [Isoproterenol, isoproterenol] | <0.00010 |  |  | MEC, positive inotropic effect (maximum contraction speed) (2D hiPSC-CMs [2]): 0.35 nM; MEC, positive inotropic effect (active force) (3D ECTs [1]): below 0.1 nM
9 | Cc1ccc(N(CC2=NCCN2)c2cccc(O)c2)cc1 [Phentolamine, phentolamine hydrochloride] |  | >0.30 | 3.0 | IC50 (hERG): 850 nM
10 | COc1ccc(-c2nc3ccc(C4=NNC(=O)CC4C)cc3[nH]2)cc1 (stereo not shown) [Pimobendan, pimobendan] |  | >60 |  | 
11 | CC[C@H](C)C(=O)O[C@H]1C[C@H](O)C=C2C=C[C@H](C)[C@H](CC[C@@H](O)C[C@@H](O)CC(=O)O)[C@H]21 [Pravastatin, pravastatin] | >100 | >100 | 100 | 
12 | CCOc1ccccc1OCCN[C@H](C)Cc1ccc(OC)c(S(N)(=O)=O)c1 [Tamsulosin, tamsulosin] | 3.0 | >3.0 | 1.0 | 
13 | CN(C)C/C=C(/c1ccc(Br)cc1)c1cccnc1 [Zimelidine, zimelidine] |  | >0.10 | 3.0 | 
14 | CC(CCc1ccc(O)cc1)NCCc1ccc(O)c(O)c1 (stereo not shown) [dobutamine] |  |  |  | Inotropic effect in 2D hiPSC-CMs (previous study) (2D hiPSC-CMs [3]): positive inotropic effect
15 | Cc1[nH]c(=O)c(C#N)cc1-c1ccncc1 [milrinone] |  |  |  | Inotropic effect in aligned hiPSC-CMs (aligned hiPSC-CMs): remained undetectable; EC50 (3D ECTs [4]): 1.6 nM
